GI50, inhibition and Activity data for 15 compounds are collected here from ChEMBL document CHEMBL1152636, “Synthesis and biological evaluation of 14-(aminoalkyl-aminomethyl)aromathecins as topoisomerase I inhibitors: investigating the hypothesis of shared structure-activity relationships” (2009).

The source made the active and inactive calls. The calls are words filed in the database; no cut-off is given here.

For one test, the system named is HCT-116. Kind of test: Cytotoxicity against human HCT116 cells. Format: functional. Put shortly: (§1)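 NCI ~60 human tumor cell line screen; after a single-dose pass at 10−5 M, selected compounds run at five concentrations from 10−8 to 10−4 M; GI50 reported per cell line.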
A further test concerns DU-145. Kind of test: Cytotoxicity against human DU145 cells. It is filed as functional. Put shortly:
as §1

Test [1] deals with T1, DNA topoisomerase 1 (Homo sapiens) (UniProt P11387).
T1 sequence (whole entry): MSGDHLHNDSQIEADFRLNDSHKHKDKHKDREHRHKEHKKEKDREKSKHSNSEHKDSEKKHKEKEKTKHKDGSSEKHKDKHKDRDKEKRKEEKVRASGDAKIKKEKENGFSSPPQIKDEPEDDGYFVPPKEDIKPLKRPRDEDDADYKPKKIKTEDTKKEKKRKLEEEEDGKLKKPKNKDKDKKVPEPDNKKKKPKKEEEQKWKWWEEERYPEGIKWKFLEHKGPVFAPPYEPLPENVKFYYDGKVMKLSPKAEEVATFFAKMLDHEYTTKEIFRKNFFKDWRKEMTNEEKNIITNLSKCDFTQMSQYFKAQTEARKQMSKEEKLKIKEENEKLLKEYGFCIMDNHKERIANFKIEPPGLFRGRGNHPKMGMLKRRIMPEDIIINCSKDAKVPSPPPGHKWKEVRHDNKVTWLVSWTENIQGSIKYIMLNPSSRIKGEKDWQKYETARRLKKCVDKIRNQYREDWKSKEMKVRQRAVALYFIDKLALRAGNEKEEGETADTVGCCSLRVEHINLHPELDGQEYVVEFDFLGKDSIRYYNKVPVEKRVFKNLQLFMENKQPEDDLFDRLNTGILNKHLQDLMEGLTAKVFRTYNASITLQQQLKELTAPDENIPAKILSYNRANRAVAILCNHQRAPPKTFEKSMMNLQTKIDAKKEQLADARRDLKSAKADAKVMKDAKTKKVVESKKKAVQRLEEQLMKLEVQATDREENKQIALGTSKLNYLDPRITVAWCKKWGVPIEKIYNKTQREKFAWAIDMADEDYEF
Kind of test: Inhibition of human DNA topoisomerase 1 assessed as induction of enzyme-dependent DNA cleavage relative to 1 uM camptothecin.

The test system of another test is MDA-MB-435. Kind of test: Cytotoxicity against human MDA-MB-435 cells. Format: functional. The procedure, abridged:
as §1

Another test deals with UACC-62. Kind of test: Cytotoxicity against human UACC62 cells. Format: functional. Put shortly: as §1
The test system of a further test is SF-539. Kind of test: Cytotoxicity against human SF539 cells. It is filed as functional. Put shortly:
as §1

A further test concerns SN12C. Kind of test: Cytotoxicity against human SN12C cells. Format: functional. Put shortly: as §1
The test system of a further test is OVCAR-3. Kind of test: Cytotoxicity against human OVCAR-3 cells. Format: functional. Put shortly:
as §1

For another test, the system named is HOP-62. Kind of test: Cytotoxicity against human HOP62 cells. It is filed as functional. The procedure, abridged:
as §1

A short description of test [2]: Induction of cell growth in human NCI60 cell sat 10 uM. Format: functional.

Take `NCCCCCCNCc1c2c(nc3ccccc13)-c1cc3ccccc3c(=O)n1C2`: the GI50 in the test with HCT-116 was 630 nM; in the test with DU-145, 330 nM; with MDA-MB-435 it was 1.5 µM; with UACC-62 it was 2000 nM; in the test on SF-539, 740 nM; in the test on SN12C, 510 nM. The GI50 in the test on OVCAR-3 was 1400 nM; with HOP-62, 1200 nM. The inhibition in test [1] is 50%.
With `NCCCCCCCCCCCNCc1c2c(nc3ccccc13)-c1cc3ccccc3c(=O)n1C2`, in test [1], the inhibition result is “inactive”.
On to `CC[C@@]1(O)C(=O)OCc2c1cc1n(c2=O)Cc2cc3ccccc3nc2-1` [CAMPTOTHECIN], for which the GI50 came to 30 nM in the test with HCT-116; 10 nM with DU-145; 0.04 µM in the test on MDA-MB-435; 10 nM in the test on UACC-62; 10 nM in the test on SF-539; 20 nM in the test with SN12C. In the test on HOP-62, the GI50 turned out to be 10 nM.
With `COc1cc2c3c(n(CCCNCCO)c(=O)c2cc1OC)-c1cc2c(cc1C3=O)OCO2` [LMP-744], the 50% growth inhibitory concentration (GI50) in the test on HCT-116 is 100 nM; with DU-145 it was less than 10 nM; in the test on MDA-MB-435 it was 0.79 µM; in the test on UACC-62, 30 nM; in the test on SF-539, 40 nM; in the test with SN12C, less than 10 nM. For the same compound, the GI50 was determined as 500 nM in the test with OVCAR-3 and 20 nM in the test with HOP-62. Further, the inhibition entry in test [1] was “Active”.
On to `O=c1c2ccccc2cc2n1Cc1cc3ccccc3nc1-2` [ROSETTACIN], for which the GI50 with DU-145 and with SN12C was greater than 100000 nM throughout.
In the case of `NCCCCCCCNCc1c2c(nc3ccccc13)-c1cc3ccccc3c(=O)n1C2`, in test [1], the inhibition turned out to be 50%.
In the case of `NCCCCCCCCNCc1c2c(nc3ccccc13)-c1cc3ccccc3c(=O)n1C2`, the GI50 in the test with HCT-116 is 1800 nM; in the test with DU-145, 1100 nM; with MDA-MB-435, 3.1 µM; in the test with UACC-62, 1800 nM; in the test on SF-539 it was 1900 nM; in the test on SN12C, 1800 nM. Further, the GI50 in the test on OVCAR-3 stood at 2500 nM; in the test with HOP-62, 2800 nM. Further, in [1], the inhibition stood at 25%.
For `NCCCCNCc1c2c(nc3ccccc13)-c1cc3ccccc3c(=O)n1C2`, in test [1], the inhibition worked out at 75%.
`Cl.NCCCCCCCCCCNCc1c2c(nc3ccccc13)-c1cc3ccccc3c(=O)n1C2`: the inhibition entry in test [1] is “inactive”. The compound also came in with an Activity in test [2] of 30%.
Take `NCCCNCc1c2c(nc3ccccc13)-c1cc3ccccc3c(=O)n1C2`: the GI50 in the test with HCT-116 was determined as 1500 nM; in the test on DU-145, 1100 nM; with MDA-MB-435 it was 6.8 µM; with UACC-62, 4800 nM; in the test on SF-539, 4900 nM; with SN12C, 2100 nM. Also, the figures for the GI50 with OVCAR-3 and in the test on HOP-62 were 1400 nM and 9800 nM, respectively. For the same compound, in test [1], the inhibition was 50%.
In the case of `NCCCCCCCCCCCCNCc1c2c(nc3ccccc13)-c1cc3ccccc3c(=O)n1C2`, the GI50 worked out at 2000 nM with HCT-116; 2000 nM in the test on DU-145; 1.7 µM with MDA-MB-435; 1900 nM in the test on UACC-62; 1800 nM in the test on SF-539; 2500 nM in the test on SN12C. Further, the GI50 in the test on OVCAR-3 stood at 1900 nM; with HOP-62, 6500 nM. Moreover, the inhibition entry in test [1] was “inactive”.
For `NCCNCc1c2c(nc3ccccc13)-c1cc3ccccc3c(=O)n1C2`, the GI50 came to 1500 nM in the test on HCT-116; 1400 nM in the test on DU-145; 11 µM with MDA-MB-435; 12600 nM in the test with UACC-62; 8300 nM in the test on SF-539; 1500 nM in the test with SN12C. For the same compound, the GI50 with OVCAR-3 came to 1700 nM; with HOP-62, 1400 nM. In [1], the inhibition was found to be 75%.
Take `NCCCCCNCc1c2c(nc3ccccc13)-c1cc3ccccc3c(=O)n1C2`: the GI50 with HCT-116 was 3200 nM; with DU-145 it was 1100 nM; in the test on MDA-MB-435, 12.6 µM; in the test with UACC-62, 1900 nM; with SF-539 it was 7200 nM; in the test on SN12C, 3200 nM. Further, the GI50 in the test on OVCAR-3 stood at 8100 nM; in the test on HOP-62, 2600 nM. Besides, the inhibition in test [1] is 25%.
For the compound `NCCCCCCCCCNCc1c2c(nc3ccccc13)-c1cc3ccccc3c(=O)n1C2`, the inhibition in test [1] came to 25%.
For `COc1cc2c3c(n(C)c(=O)c2cc1OC)-c1cc2c(cc1C3=O)OCO2`, the GI50 in the test with HCT-116 is 35000 nM; in the test with DU-145, 37000 nM; in the test on MDA-MB-435, 96 µM; in the test on UACC-62, 4200 nM; in the test with SF-539, 41000 nM; with SN12C, 68000 nM. The GI50 in the test on HOP-62 amounted to 1300 nM.
